Experimental data taken from ChEMBL document CHEMBL1811785, “Investigations on the 4-quinolone-3-carboxylic acid motif. 4. Identification of new potent and selective ligands for the cannabinoid type 2 receptor with diverse substitution patterns and antihyperalgesic effects in mice” (J Med Chem, 2011).
The source made the active and inactive calls. The rule behind the calls is not given here.

Key:
Cannabinoid receptor 2 = Cannabinoid receptor 2 (Homo sapiens, UniProt P34972); experiment: Displacement of [3H]CP-55940 from human recombinant CB2 receptor expressed in HEK cells; assay type: cell-based, HEK293
[1] = Cytotoxicity against human HepG2 cells assessed as cell viability at 1 uM after 72 hrs by MTT assay; assay type: cell-based; conditions: read-out: Activity
How it was run: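 HepG2 cells in DMEM with 10% FBS at 37 °C and 5% CO2 were seeded at 1 × 10⁵ per well and left to attach for 24 h. Compound was added at 1 μM final, diluted from a 1 mM DMSO stock, for 72 h. MTT was then added for 4 h at 37 °C, formazan was dissolved in DMSO and read at 540 nm. Viability = A(test)/A(medium-only control) × 100.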

Cannabinoid receptor 1 = Cannabinoid receptor 1 (Homo sapiens, UniProt P21554); experiment: biochemical; assay type: cell-based, HEK293
Homo sapiens = organism: Homo sapiens; experiment: Selectivity index, ratio of Ki for human recombinant CB1 receptor to Ki for human recombinant CB2 receptor
COS-7 = experiment: Inhibition of MAGL in african green monkey COS7 cells assessed as [14C]-2-arachidonoyl-glycerol hydrolysis up to 10 uM; assay type: cell-based; conditions: Chlorocebus aethiops
How it was run: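 COS-7 cell MAGL-like activity measured as hydrolysis of [¹⁴C]-2-arachidonoyl-glycerol, with compound tested at 0.1, 1, 5 and 10 μM.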

[2] = target: T1, Fatty-acid amide hydrolase 1 (Rattus norvegicus) (UniProt P97612); experiment: Inhibition of rat brain FAAH assessed as [14C]-anandamide hydrolysis up to 10 uM
T1 sequence (whole entry): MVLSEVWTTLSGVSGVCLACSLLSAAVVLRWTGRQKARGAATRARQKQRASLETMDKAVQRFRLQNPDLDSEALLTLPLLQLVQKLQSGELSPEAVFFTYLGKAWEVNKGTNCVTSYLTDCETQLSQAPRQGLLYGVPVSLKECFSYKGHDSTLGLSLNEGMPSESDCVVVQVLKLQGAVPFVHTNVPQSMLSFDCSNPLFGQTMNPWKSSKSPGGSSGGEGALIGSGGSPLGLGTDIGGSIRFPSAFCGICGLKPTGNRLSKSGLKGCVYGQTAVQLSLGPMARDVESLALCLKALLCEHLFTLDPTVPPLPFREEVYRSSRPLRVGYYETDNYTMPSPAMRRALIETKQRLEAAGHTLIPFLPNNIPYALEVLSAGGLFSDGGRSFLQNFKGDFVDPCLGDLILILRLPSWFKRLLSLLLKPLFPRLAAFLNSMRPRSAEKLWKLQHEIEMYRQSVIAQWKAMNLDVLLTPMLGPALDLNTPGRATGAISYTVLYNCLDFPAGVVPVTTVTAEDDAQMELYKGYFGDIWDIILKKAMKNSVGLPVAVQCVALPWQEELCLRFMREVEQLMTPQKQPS
How it was run: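 Hydrolysis of [¹⁴C]-anandamide by rat brain FAAH-like activity, with compound at 0.1, 1, 5 and 10 μM.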

Mus musculus [3] = experiment: Antinociceptive activity in mouse assessed as reduction of formalin-induced nocifensive response at 3 mg/kg, ip administered 15 mins before formalin challenge measured first phase of 0 to 10 mins in presence of CB2 receptor antagonist 1 mg/kg, ip of AM630; assay type: functional, organism-based
How it was run: (§1)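 Formalin paw test in mice. AM630 (1 mg/kg, ip) was given 5 min before the compound, and the compound was given ip 15 min before intraplantar-dorsal formalin (1.25% in saline, 30 μL). A blinded observer timed paw lifting, favoring, licking, shaking and flinching at 0–10 and 20–60 min. n = 8–10 per group. Means ± SEM, ANOVA with Dunnett's test.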

Mus musculus [4] = experiment: Antinociceptive activity in mouse assessed as reduction of formalin-induced nocifensive response at 3 mg/kg, ip administered 15 mins before formalin challenge measured second phase of 20 to 60 mins; assay type: functional, organism-based; design: dose 3 mg/kg
How it was run: (§2)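 Mice received compound ip at 1, 3 or 6 mg/kg (or vehicle) 15 min before formalin (1.25% in saline, 30 μL) was injected into the dorsal hindpaw. An observer blind to treatment timed lifting, favoring, licking, shaking and flinching of the injected paw over 0–10 min (early phase) and 20–60 min (late phase). n = 8–10 per group, one treatment per animal. Means ± SEM, ANOVA with Dunnett's test.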

Mus musculus [5] = experiment: Antinociceptive activity in mouse assessed as reduction of formalin-induced nocifensive response at 3 mg/kg, ip administered 15 mins before formalin challenge measured first phase of 0 to 10 mins; assay type: functional, organism-based; design: dose 3 mg/kg; how it was run: as §2
Mus musculus [6] = experiment: Antinociceptive activity in ip dosed mouse assessed as reduction of formalin-induced nocifensive response administered 15 mins before formalin challenge measured first phase of 0 to 10 mins; assay type: functional; conditions: read-out: MED; how it was run: as §2
Mus musculus [7] = experiment: Antinociceptive activity in mouse assessed as reduction of formalin-induced nocifensive response at 6 mg/kg, ip administered 15 mins before formalin challenge measured second phase of 20 to 60 mins; assay type: functional, organism-based; design: dose 6 mg/kg; how it was run: as §2
Mus musculus [8] = experiment: Antinociceptive activity in mouse assessed as reduction of formalin-induced nocifensive response at 6 mg/kg, ip administered 15 mins before formalin challenge measured second phase of 20 to 60 mins in presence of CB2 receptor antagonist 1 mg/kg, ip of AM630; assay type: functional, organism-based; how it was run: as §1

Sequence of Cannabinoid receptor 2 (P34972 whole entry): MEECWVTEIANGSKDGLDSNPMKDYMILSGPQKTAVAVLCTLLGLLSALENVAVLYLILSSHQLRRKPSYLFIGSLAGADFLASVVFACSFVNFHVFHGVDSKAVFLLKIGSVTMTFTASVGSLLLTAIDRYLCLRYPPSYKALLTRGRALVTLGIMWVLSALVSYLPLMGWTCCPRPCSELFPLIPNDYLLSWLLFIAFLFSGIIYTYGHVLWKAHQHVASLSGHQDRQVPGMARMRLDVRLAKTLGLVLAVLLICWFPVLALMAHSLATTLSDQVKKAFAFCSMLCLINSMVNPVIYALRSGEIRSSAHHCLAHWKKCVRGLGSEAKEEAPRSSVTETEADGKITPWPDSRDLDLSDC
Sequence of Cannabinoid receptor 1 (P21554 whole entry): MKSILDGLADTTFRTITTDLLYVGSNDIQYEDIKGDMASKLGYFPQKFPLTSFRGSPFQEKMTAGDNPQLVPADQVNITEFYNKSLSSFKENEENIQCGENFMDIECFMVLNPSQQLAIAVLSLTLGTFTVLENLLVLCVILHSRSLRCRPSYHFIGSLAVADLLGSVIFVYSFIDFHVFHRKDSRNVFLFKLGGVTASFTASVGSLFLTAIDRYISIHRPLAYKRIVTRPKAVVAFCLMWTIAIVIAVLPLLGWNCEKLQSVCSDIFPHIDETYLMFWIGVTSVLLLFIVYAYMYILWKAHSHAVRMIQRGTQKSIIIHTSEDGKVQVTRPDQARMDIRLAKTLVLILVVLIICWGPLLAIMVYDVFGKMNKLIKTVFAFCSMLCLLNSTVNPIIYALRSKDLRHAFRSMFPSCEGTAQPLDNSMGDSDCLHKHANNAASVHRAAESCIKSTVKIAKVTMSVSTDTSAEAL

SMILES	Ki (Cannabinoid receptor 2) [nM]	viability at 72 h, 1 µM [1] [%]	Ki (Cannabinoid receptor 1) [nM]	Ratio Ki (Homo sapiens)	also measured
CCCCCn1cc(C(=O)NC23CC4CC(CC(C4)C2)C3)c(=O)c2cc(Br)cc(OC)c21	22.9	> 95	> 10000	> 437	–
CCCCCn1c(=O)c(C(=O)NC23CC4CC(CC(C4)C2)C3)c(O)c2cc(-c3ccco3)ccc21	15	> 95	270	18	–
O=C(NC12CC3CC(CC(C3)C1)C2)c1c[nH]c2c(-c3ccccc3)cccc2c1=O	–	–	–	45	–
CCCCCn1c(=O)c(C(=O)NC23CC4CC(CC(C4)C2)C3)c(O)c2cc(Br)ccc21	29.4	> 95	> 10000	> 340	inhibition (COS-7): inactive; inhibition [2]: inactive; Activity (Mus musculus [3]): inactive; Activity (Mus musculus [4]): Active; Activity (Mus musculus [5]): Active
CCCCc1[nH]c2ccc(-c3ccco3)cc2c(=O)c1C(=O)NC12CC3CC(CC(C3)C1)C2	133	> 95	> 10000	> 75	–
O=C(NC12CC3CC(CC(C3)C1)C2)c1cnc2c(-c3ccccc3)cccc2c1O	220	> 95	> 10000	–	–
CCCCCn1cc(C(=O)NC23CC4CC(CC(C4)C2)C3)c(=O)c2cc(-c3ccco3)cc(OC)c21	8.5	> 95	> 10000	> 1180	minimal effective dose (Mus musculus [6]): 1 mg/kg; inhibition (COS-7): inactive; inhibition [2]: inactive; Activity (Mus musculus [3]): inactive; Activity (Mus musculus [4]): Active
CCCCCn1cc(C(=O)NC23CC4CC(CC(C4)C2)C3)c(=O)c2cccc(C)c21	0.7	> 95	> 10000	> 2040	–
CCCCCn1cc(C(=O)NC23CC4CC(CC(C4)C2)C3)c(=O)c2cc(-c3ccccc3)cc(OC)c21	430	> 95	> 10000	> 23	–
CCCCCn1cc(C(=O)NC23CC4CC(CC(C4)C2)C3)c(=O)c2cccc(OC)c21	0.6	> 95	> 10000	> 16700	inhibition (COS-7): inactive; inhibition [2]: inactive; Activity (Mus musculus [7]): Active; Activity (Mus musculus [8]): Active
CCCCCn1cc(C(=O)NC23CC4CC(CC(C4)C2)C3)c(=O)c2cccc([N+](=O)[O-])c21	1	–	200	200	–
COc1cccc2c(=O)c(C(=O)NC34CC5CC(CC(C5)C3)C4)c[nH]c12	–	–	–	> 2.9	–
CCC1COc2cccc3c(=O)c(C(=O)NC45CC6CC(CC(C6)C4)C5)cn1c23 (stereo not given)	6.9	> 95	1000	145	minimal effective dose (Mus musculus [6]): 1 mg/kg; inhibition (COS-7): inactive; inhibition [2]: inactive; Activity (Mus musculus [3]): Active; Activity (Mus musculus [4]): Active
COc1cccc2c(O)c(C(=O)NC34CC5CC(CC(C5)C3)C4)cnc12	3440	–	> 10000	–	–
CCCCCOc1cccc2c(O)c(C(=O)NC34CC5CC(CC(C5)C3)C4)cnc12	60	> 95	260	–	–
CCCCCOc1cccc2c(=O)c(C(=O)NC34CC5CC(CC(C5)C3)C4)c[nH]c12	–	–	–	4.3	–
CCCCc1[nH]c2ccc(Br)cc2c(=O)c1C(=O)NC12CC3CC(CC(C3)C1)C2	1180	–	> 10000	> 8	–
CCCCCn1c(=O)c(C(=O)NC23CC4CC(CC(C4)C2)C3)cc2ccccc21	0.2	–	31.3	157	–
